Source: PubChem BioAssay (several laboratories)
A selection: hits, their analogues and other compounds. The true share with any hit is near 5.1%.
STAT1 inh: STAT1 signaling inhibitors, primary screen, cell-based, HTS, luciferase reporter | NIH 3T3 STAT1-luciferase reporter, IFN-gamma, luminescence | inhibition, % at 5.5 µM | 0.35% of 200,000 active | AID 920, 2007;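 active = inhibition above a set limit, the mean inhibition across all tested compounds plus 3 SD, cut at about 34% in these data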
NF-kB expr up: activators of NF-kB expression in neurons, primary screen, cell-based, HTS | fold change at 12.5 µM | human neuronal cells, NF-kB reporter expression; hits give high values | 1.6% of 190,000 active; in the data active = fold change above about 3.3
APP 5'UTR act: activators of APP 5'UTR luciferase reporter, primary screen, SH-SY5Y cells. SH-SY5Y APP 5'UTR luciferase reporter, luminescence; zero percent = DMSO vehicle wells. 1% of 190,000 active. activation, % at 2 µM. AID 1276, 2008;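 active = activation above a set limit, based on mean plus 3 SD of controls, cut at about 140% in these data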
STAT3 inh: IL-6 driven STAT3 reporter inhibitors, primary screen, U3A cells, luciferase, luminescence, MLSCN library; AID 862, 2007; IL-6 STAT3-luciferase reporter; host cell line lacks STAT1; inhibition, % at 5.5 µM; 0.89% of 190,000 active;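 active = inhibition above the mean inhibition across all screened compounds plus 3 SD, cut at about 44% in these data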
STAT3 activator: IL-6 driven STAT3 reporter potentiators, primary screen, U3A cells, luciferase, luminescence, MLSCN library. IL-6 STAT3-luciferase reporter; 100% = signal with IL-6 EC80 alone. activation (% of control), % at 5.6 µM. 0.91% of 190,000 active;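 active = activation above the screen-wide mean of compound activation plus 3 SD, cut at about 130% in these data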
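Material: STAT3-luciferase reporter U3A cells; Probe or stimulus: IL-6 (33 ng/mL); Incubation: compound pre-incubation 1 h before IL-6, then 6 h stimulation at 37 °C; Technique: luminescence from STAT3-driven luciferase reporter; Evaluation: % activation versus median of IL-6-stimulated wells; Controls: IL-6-only high control.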
STAT1 activator: STAT1 signaling activators, primary screen, cell-based, HTS, luciferase reporter | NIH 3T3 STAT1-luciferase reporter, IFN-gamma, luminescence; 100% = IFN-gamma alone, no compound | activation (% of control), % at 5.5 µM | 2.6% of 200,000 active;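 active = activation above the screen-wide mean activation plus 3 SD, cut at about 130% in these data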
Large screens that a line does not name were inactive.

CC(Sc1nnc(NC2CCCCC2)s1)C(=O)Nc1ccc2c(c1)C(=O)c1ccccc1C2=O (stereo not given)	STAT1 activator 142.0
N=C1c2ccccc2CN1NC(=O)c1cccc(S(=O)(=O)N2CCCC2)c1	none
COc1ccc(/C=C2\SC(=O)N(CCNC(=O)C3CCN(S(=O)(=O)c4cccs4)CC3)C2=O)cc1	STAT1 activator 138.3
CCOC(=O)C(C)On1c(-c2ccc(Cl)cc2)nc2ccc([N+](=O)[O-])cc21 (stereo not given)	NF-kB expr up 5.8, STAT1 activator 133
COc1ccc2cc(-c3csc(-c4cccnc4)n3)ccc2c1	none
CCOc1ccccc1NC(=S)NCc1cccn1C	none
COc1ccccc1-c1nn2c(C3COc4ccccc4O3)nnc2s1 (stereo not given)	STAT3 activator 133.0
CCCCC(=O)Nc1ncc([N+](=O)[O-])s1	none
Cn1c2ccccc2c2ncn(Cc3ccco3)c(=O)c21	none
O=C(CCl)N=c1sccn1Cc1ccc(Cl)cc1Cl	STAT1 inh 89.8, STAT3 inh 59.7
COc1ccc(OCC(=O)NNc2c3ccccc3nc3ccccc23)cc1	none
CCOC(=O)C1=C(O)c2ccccc2C(=O)/C1=C\c1ccc(C)cc1	STAT3 activator 134
COc1ccc(/C=C/C(=O)c2cc3c(cc2N)OCO3)cc1	NF-kB expr up 3.8, APP 5'UTR act 145
CCOC(=O)c1ccc(N/C=C/C(=O)C(C)(C)C)cc1	NF-kB expr up 4.23, STAT1 activator 135.7
COC(=O)c1ccc(/C=C/c2ccc3cccc(OC(C)=O)c3n2)cc1	NF-kB expr up 3.7
O=C(Nc1ccc(-c2nc3ccccc3[nH]2)cc1)c1ccco1	APP 5'UTR act 169.2, STAT1 activator 141.0
COc1ccc2c(c1OC)C(=O)N(c1cccc(C)c1)C2	NF-kB expr up 5.2, STAT1 activator 135
Cc1ccc(Nc2n[nH]c(C)c2[N+](=O)[O-])c(C)c1	NF-kB expr up 5.3
Clc1ccc(C2=NNC(=NCC3CCCO3)SC2)cc1 (stereo not given)	none
Cc1c(N(C(=O)Cc2cccs2)C2(C(=O)NC3CCCC3)CCCCC2)c(=O)n(-c2ccccc2)n1C	NF-kB expr up 4.1
CC(C)CN(C(=O)COC(=O)Cc1c[nH]c2ccccc12)C1CCS(=O)(=O)C1 (stereo not given)	STAT3 activator 133
CCOC(=O)Nc1nc(-c2ccccc2)c(C(=O)c2ccccc2)s1	NF-kB expr up 3.6
CCn1nnnc1SCC(=O)Nc1ccc2c(c1)OCO2	none
Cc1cccnc1NCc1ccc(O)c2ncccc12	NF-kB expr up 8.6
Cc1cc(C)cc(NC(=O)c2ccc(CSc3nnc(C)s3)cc2)c1	none
O=c1nc2n(c3c4c(sc13)CCC4)CCC2	none
CC(=O)c1ccc(NC(=O)/C=C/c2ccc(C)cc2)cc1	none
CCN(CC)C(=O)/C=C/c1ccc(OC)c(S(=O)(=O)N2CCCCC2)c1	none
Cn1c(-c2ccccc2)cnc1SCc1nc2ccccc2c(=O)[nH]1	APP 5'UTR act 142.2, STAT1 activator 134.3
COc1ccc(C(=O)Nn2c(SCC(=O)N3CCC(C)CC3)nc3ccccc3c2=O)cc1	STAT1 inh 63.9, STAT3 inh 88.3
Cc1nc2sc(-c3ccccc3)nn2c(=O)c1Br	NF-kB expr up 4.55, STAT1 activator 146.7
Cc1nnc(SCc2cnc(-c3ccc(C(C)C)cc3)s2)n1C	STAT1 inh 37.0, NF-kB expr up 5.69, APP 5'UTR act 151.5, STAT3 inh 65.2
c1ccc(-c2nc3ccccc3[nH]2)nc1	STAT1 activator 136.7
COc1ccccc1-c1noc(-c2ccncc2)n1	none
Oc1csc(Cc2nc(-c3ccc(-c4ccccc4)cc3)cs2)n1	none
Cc1cnc(NC(=O)c2cc3ccccc3o2)s1	STAT1 inh 43, STAT3 inh 60
Cc1c(C(=O)NCc2ccoc2)oc2ccc3c(c12)C(=O)CC(C)(C)O3	NF-kB expr up 3.9, STAT1 activator 146
O=C(O)CSCC(=O)Nc1ccc(C2CCCCC2)cc1	STAT1 inh 52, STAT3 inh 93
CC(C)NC(=S)N/N=C/c1cc(Br)ccc1O	none
CC(=O)c1sc(NC(=O)C=C(C)C)nc1C	none
COc1cc(SC)ccc1C(=O)Nc1ncc(C)s1	STAT1 inh 90, STAT3 inh 100
COCCCN(C(C)=O)c1nc(-c2ccccc2)cs1	STAT1 activator 138.0
Clc1ccc(-c2nnc(-c3ccc(Br)o3)o2)c(Cl)c1	STAT1 activator 138.9
COc1ccc(Nc2n[nH]c(C)c2[N+](=O)[O-])cc1	NF-kB expr up 4.8
Clc1ccc(SCc2nc3ccccc3[nH]2)cc1	none
COc1ccc(C(=O)Nn2c(SCC(=O)c3ccccc3)nc3ccccc3c2=O)cc1	APP 5'UTR act 155.0
COc1ccc(COC(=O)NNC(=O)c2ccccc2Cl)cc1	none
O=C(/C=C/Nc1ccccc1C(=O)O)c1cccs1	STAT1 activator 143
C=CCc1cccc(C=Nc2cc(Br)ccc2O)c1O	none
c1ccc(C(Cc2nc(-c3cccnc3)no2)c2ccccc2)cc1	none
O=C(Nc1cccnc1)c1cc(-c2ccc3c(c2)OCO3)on1	NF-kB expr up 5.49, STAT1 activator 133.9
c1ccc(-c2ccccc2-c2nc(-c3ccncc3)no2)cc1	none
Cc1ccc2nc(-c3ccc(NS(=O)(=O)c4ccccc4)cc3)sc2c1	none
O=C(NC(=S)Nc1ccc2c(c1)OCO2)c1ccccc1	NF-kB expr up 7.28, APP 5'UTR act 170.0, STAT1 activator 145.6
Cc1ccc(-c2csc(-c3ccncc3)n2)cc1	STAT1 activator 144
Cc1cc(C)n2nc(C(=O)Nc3ccc4c(c3)CCC4)nc2n1	none
CCOc1ccc(-n2nc3c(Cl)nnc(C)c3c2C)cc1	none
Cc1cc(NC(=S)NC(=O)C2CC2)ccc1Br	STAT1 activator 139
CCC1(C)Cc2nc3sc(C(=O)O)c(N)c3cc2CO1 (stereo not given)	none
COc1ccc(C(=O)NNC(=O)C2CCN(S(=O)(=O)c3ccc(C)cc3)CC2)cc1	none (no result: NF-kB expr up)
COc1ccc(C(=O)COC(=O)CN2C(=O)C3C4C=CC(C5CC45)C3C2=O)cc1 (stereo not given)	none
CCOc1ccc(NC(=O)Cc2ccccc2)c([N+](=O)[O-])c1	none
Cc1ccc(C(NC(=O)NC(C)c2ccccc2)C(Cl)(Cl)Cl)cc1F (stereo not given)	none
COc1ccc(/C=C(\C#N)C(=O)OCC(=O)NC(C)c2ccccc2)cc1 (stereo not given)	none
COc1ccc(/C(C)=N/NC(=O)C2CC2)cc1	none
CC(C)CC(=O)Nc1ccc(-c2nnn(CC(=O)NCc3ccco3)n2)cc1	STAT1 activator 129.1
CCOC(=O)CC1C(=O)NCCN1C(=O)c1cc2c(=O)n3ccccc3nc2s1 (stereo not given)	none
O=C(NCCSc1ccccc1)c1ccccc1	NF-kB expr up 4.69, APP 5'UTR act 171.4, STAT1 activator 142.2
CCO[C@@H]1OC(C(=O)N2CCCCCCC2)=C[C@H](c2cn(C(C)=O)c3ccccc23)[C@H]1CCCO	none (no result: STAT3 inh, STAT3 activator)
Cc1ccc(/C=N/n2c(C3CCCCC3)n[nH]c2=S)s1	none
O=C(Cc1cccs1)Nc1cccc([N+](=O)[O-])c1	none
